Screens deposited in PubChem BioAssay by several laboratories.
MBD2 inh = blocks human MBD2 binding to methylated DNA. TR-FRET, MBD2 binding to methylated oligonucleotide. Q9UBB5. 370,000 tested, 0.31% active. inhibition, % at 4.4 µM; in the data active = inhibition above about 13%
rCAG binder = binds r(CAG) RNA repeats | r(CAG) RNA repeat, TO-PRO-1 dye displacement fluorescence | inhibition, % at 3 µM | 370,000 tested, 1.3% active | AID 651821;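 active = inhibition above the plate cutoff, the mean of all test compounds on that plate plus 3 SD, cut at about 35% in these data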;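 also: higher means more dye released from RNA so lower well fluorescence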
LEDGF integ inh = blocks HIV-1 LEDGF/p75-dependent DNA integration | TR-FRET IN-LEDGF/p75 DNA integration, Eu/Cy5 | inhibition, % at 3.7 µM | 370,000 tested, 0.64% active;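 active = inhibition above the screen-wide mean plus 3 SD, cut at about 13% in these data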;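 also: signal is the Cy5 over europium emission ratio at 671 and 618 nm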
CSN inh = blocks human CSN-mediated cullin deneddylation. Purified CSN, SCF-Nedd8-OG deneddylation, fluorescence polarization. inhibition, % at 12.5 µM. 360,000 tested, 0.38% active. AID 651999;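 active = pattern-corrected inhibition above about 35%, with an unprinted fluorescence ratio check between 0.5 and 1.5, limit read from the data, passing the limit was not always enough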
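Assay system: HEK293T-derived human Csn5 enzyme; quantity: 0.24 nM enzyme; medium: Tris/NaCl/DTT buffer, pH 7.5; also added: substrate SCFSkp2-Nedd8OG, 10 nM; doses: 12.5 µM compound; schedule: 90 min reaction at room temperature; signal: FP; read-out: % inhibition of substrate cleavage by Csn5; benchmarks: substrate-only high control, full reaction low control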
UHRF1 MBD2 ctr = blocks human UHRF1 binding to methylated DNA; UHRF1 binding to methylated oligo, TR-FRET; inhibition, % at 4.4 µM; 370,000 tested, 0.75% active; Q96T88; AID 687016; in the data active = inhibition above about 21%;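 also: UHRF1 SRA domain binding a hemimethylated CpG hairpin DNA probe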
ATG4B inhibitor = ATG4B (human) cysteine protease inhibition. Q9Y4P1. ATG4B cleavage of LC3-PLA2, NBD-HPC fluorescence, 1 h. inhibition, % at 8.33 µM. 340,000 tested, 0.51% active. AID 504462; in the data active = inhibition above about 40%
Target sequence (Q9Y4P1 whole entry, looked up): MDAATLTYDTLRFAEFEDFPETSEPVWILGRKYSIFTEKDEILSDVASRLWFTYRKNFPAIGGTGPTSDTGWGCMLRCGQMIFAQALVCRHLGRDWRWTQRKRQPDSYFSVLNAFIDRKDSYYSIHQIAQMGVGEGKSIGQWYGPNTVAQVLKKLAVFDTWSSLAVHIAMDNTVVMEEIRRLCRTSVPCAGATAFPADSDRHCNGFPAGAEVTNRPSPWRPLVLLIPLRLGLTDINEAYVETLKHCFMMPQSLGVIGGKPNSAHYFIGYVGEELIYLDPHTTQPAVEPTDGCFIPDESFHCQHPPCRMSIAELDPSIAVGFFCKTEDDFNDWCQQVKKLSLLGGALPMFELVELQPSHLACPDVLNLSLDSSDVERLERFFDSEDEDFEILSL
Numbers stand for hits; i = inactive; nt = no result given. This is a sample that favours compounds with a hit; in the whole collection about 3.1% have one here.

SMILES	MBD2 inh	rCAG binder	LEDGF integ inh	CSN inh	UHRF1 MBD2 ctr	ATG4B inhibitor
COC(=O)Cn1nc(-c2ccccc2)c2cccc(C(F)(F)F)c21	i	nt	i	nt	i	nt
CCN(CC(=O)Nc1ccc(NC(C)=O)cc1)C(=O)c1ccc(N(C)S(=O)(=O)c2ccc(C)cc2)cc1	i	i	i	i	41.7	i
COc1cc(/C=C2\SC(c3ccc(C)cc3)=NC2=O)cc(OC)c1OC	nt	nt	nt	49	nt	i
CCOC(=O)CC1COc2ccccc2N1C(=O)c1cccc([N+](=O)[O-])c1 (stereo unspecified)	i	i	i	i	40	i
CC1(C)NC(=O)N(CCOCCOc2ccccc2-c2ccccc2)C1=O	i	i	i	i	28	i
Cc1ccc(CN2C(=O)C(CC(C)C)Nc3ncnc(N4CCCCC4)c32)cc1 (stereo unspecified)	i	i	i	78	i	nt
CCN(C1=NS(=O)(=O)c2ccccc21)N(CC)S(=O)(=O)c1ccc(C)cc1	i	i	i	i	i	i
COC(=O)c1c(/N=C/NOCc2ccc(Cl)cc2)sc2c1CCN(c1ncc(C(F)(F)F)cc1Cl)C2	i	i	i	36.7	i	i
O=C(Nc1nnc(-c2cccs2)o1)c1cc(-c2ccccc2)nc2ccccc12	i	44	i	i	i	i
C=CCn1c(SCC#N)nc2sc(CC)cc2c1=O	i	i	i	i	28	i
CS(=O)(=O)c1ccc(Cl)c(NC(=O)CN2CCN(C(=O)c3cccs3)CC2)c1	i	i	i	i	23	i
COc1cc(/C=C2\SC(N)=NC2=O)cc(Br)c1O	i	i	i	47	i	i
CC(C)(C)c1ccc(C(=O)NC(=S)N2CCCCCC2)cc1	i	i	21	i	i	i
COc1cc(NC(=O)CN2C(=O)COc3ccccc32)cc(OC)c1	i	i	i	i	21.0	i
O=c1c2ccccc2n(Cc2ccccc2)n1[C@@H](Cc1ccccc1)Cn1cc(-c2ccc(-c3ccccc3)cc2)nn1	i	i	i	nt	i	nt
CCC(Sc1nc(N)cc(=O)[nH]1)C(=O)Nc1cc(C)on1 (stereo unspecified)	i	i	i	i	i	i
C[C@@H]1C[C@H]2O[C@@H]2/C=C\C=C\C(=O)Cc2cc(O)cc(O)c2C(=O)O1	i	i	i	nt	i	nt
COC(=O)[C@]12CCCCC=C1N(Cc1ccc(OC)cc1)C(=O)[C@@H]2CC(=O)NCc1cccc(C(F)(F)F)c1	i	i	i	nt	i	nt
O=C(CN1CCc2onc(-c3ccc(-n4cc(C5=CCCCC5)nn4)cc3)c2C1=O)N1CCOCC1	i	i	i	nt	i	nt
CC(NC(=O)c1ccc(F)cc1)C1CC2CCC1C2 (stereo unspecified)	i	i	i	i	88	i
O=C(NCCc1c[nH]c2ccccc12)OCc1cn(Cc2cccc(F)c2)nn1	i	i	i	nt	i	nt
COc1ccc([C@@H]2CC=C(C(=O)O)[C@H](c3ccccc3)N2S(=O)(=O)c2ccc(C)cc2)cc1OC	i	i	i	i	i	i
O=S(=O)(c1ccccc1)c1nc(-c2ccccc2Cl)oc1NCCCN1CCOCC1	i	i	i	i	40	i
CCCCOCCCNC(=O)C[C@H]1C[C@@]2(C(=O)OC)C(=C[C@H](C(C)(C)C)O[C@@H]2C)N(Cc2ccco2)C1=O	i	i	i	nt	i	nt
O=C(NCCCN1CCN(c2ccc(F)cc2)CC1)Nc1ccccc1	i	i	i	nt	i	nt
SMILES	MBD2 inh	rCAG binder	LEDGF integ inh	CSN inh	UHRF1 MBD2 ctr	ATG4B inhibitor
N#C/C(=N\Nc1ccc(S(=O)(=O)N2CCCCC2)cc1)C(N)=S	i	i	i	i	i	i
Cc1c(N=C2C=C(Br)C(=O)C(Br)=C2)c(=O)n(-c2ccccc2)n1C	18.5	i	56.7	i	55.7	i
CC1CN(Cc2cc(=O)n3ccsc3n2)CC(C)O1 (stereo unspecified)	i	i	i	i	21	i
CCN1/C(=C/c2ccc3cc(C)ccc3[n+]2CC)Sc2ccc3sccc3c21	nt	nt	nt	162	nt	i
O=C(N/N=C\C=C\c1ccc(Br)cc1)c1ccc2c(c1)OCO2	i	i	i	49	i	i
CCn1nc(C)c(C2C(C#N)=C(N)OC3=C2C(=O)CCC3)c1C (stereo unspecified)	i	i	i	i	i	i
O=C(Cn1cc(SCc2ccccc2Cl)c2ccccc21)N1CCOCC1	i	i	i	i	24	i
O=C(Nc1ccc(O)c2c(=O)cc(-c3ccccc3Cl)oc12)c1ccc(Cl)c(Cl)c1	i	i	i	i	i	i
COCCNC(=O)c1cc(-c2cccc(OC)c2)on1	i	i	i	i	i	i
O=C(O)c1ccc(C(=O)c2ccc3c(c2)C(=O)N(CCO)C3=O)cc1	i	i	i	i	22.3	i
CC(=O)Nc1cccc(C(=O)Nc2ccccc2C(=O)O)c1	i	i	i	i	i	i
CCOC(=O)Cc1nc(N2CCCN(C(C)=O)CC2)c2c(C)c(C(=O)OCC)sc2n1	i	i	i	nt	i	nt
Cc1ccc2nc(-c3ccc(F)cc3)c(CC3CCCCC3)n2c1	i	i	i	i	21.2	nt
COc1cccc(N=C2NC(=O)/C(=C/c3cc([N+](=O)[O-])ccc3O)S2)c1	i	i	i	i	i	i
Cc1oc(C(C)(C)C)cc1C(=O)Nc1cccc(/C=C\C(=O)O)c1	i	i	i	i	i	i
NC(=O)C1CCN(C2=C(NS(=O)(=O)c3ccccc3)C(=O)c3ccccc3C2=O)CC1	i	i	i	i	i	i
c1ccc(-c2c[nH]c3ccc(OCCN4CCOCC4)c(-c4ccccc4)c23)cc1	i	i	i	nt	i	nt
Cc1cc(C)cc(C(=O)OCCN(C)C2CN(Cc3cn(Cc4ccccc4C(F)(F)F)nn3)S(=O)(=O)C2)c1 (stereo unspecified)	i	i	i	nt	i	nt
O=C(CSc1ccc(Cl)cc1)N1CCN(c2ccc(Cl)cc2[N+](=O)[O-])CC1	i	i	i	i	22	i
O=C(Nc1ccc2cn[nH]c2c1)c1c(Cl)cccc1Cl	i	i	i	i	22	i
Cc1[nH]c(=O)[nH]c(=O)c1S(=O)(=O)NCCc1ccc(S(N)(=O)=O)cc1	i	i	i	i	21	i
